Data taken from ChEMBL document CHEMBL5724801, “EUbOPEN Chemogenomics Library - Multiplex” (2024).
“And” between values parts separate entries of the source, which are not always exact repeats. Identical values can stand only once.

System: U2OS
Assay: Multiplex assay against U2OS
Assay type: toxicity, cell-based
Details: human
Procedure, shortened: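 At seeding, live cells were stained with Hoechst33342, BioTracker Green Microtubule Cytoskeleton Dye, MitoTracker Red and Annexin V Alexa Fluor 680. After compound addition they were imaged on a CQ1 microscope at 37°C and 5% CO2, and CellPathfinder machine-learning gating sorted them into Hoechst high-intensity objects or normal cells, with normal cells further split into healthy, pyknosed or fragmented nuclei and pyknosed cells into mitotic or apoptotic. Tubulin, mitochondrial-mass and membrane-permeability phenotypes are given as per cents of cells with healthy nuclei.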

[1] = 12 h, 1 µM, compound concentration 1 uM
[2] = 12 h, 10 µM, compound concentration 10 uM
[3] = 24 h, 1 µM, compound concentration 1 uM
[4] = 24 h, 10 µM, compound concentration 10 uM
[5] = 48 h, 1 µM, compound concentration 1 uM
[6] = 48 h, 10 µM, compound concentration 10 uM

SMILES: Cc1cc(NC(=O)NCCN2CCC(O)(Cc3ccccc3)CC2)c2ccccc2n1 [PALOSURAN]
- Population Apoptotic (%) [1]: 80% and 71%
- Population Fragmented Nuclei (%) [1]: 27% and 19%
- Population Healthy Nuclei (%) [1]: 65% and 71%
- Population Hoechst High Intensity Objects (%) [1]: 1% and 0%
- Population Membrane Permeable-Phenotype (%) [1]: 4% and 2%
- Population Mitochondria Different-Phenotype (%) [1]: 2% and 0%
- Population Mitotic Cells (%) [1]: 20% and 28%
- Population Normal (%) [1]: 98% and 100%
- Population Pyknosed Nuclei (%) [1]: 6% and 9%
- Population Tubulin-Different-Phenotype (%) [1]: 1%
- Total Cell Count [1]: 220 and 145
- Population Apoptotic (%) [2]: 72% and 66%
- Population Fragmented Nuclei (%) [2]: 30% and 17%
- Population Healthy Nuclei (%) [2]: 59% and 70%
- Population Hoechst High Intensity Objects (%) [2]: 3%
- Population Membrane Permeable-Phenotype (%) [2]: 6% and 12%
- Population Mitochondria Different-Phenotype (%) [2]: 1% and 2%
- Population Mitotic Cells (%) [2]: 28% and 33%
- Population Normal (%) [2]: 96%
- Population Pyknosed Nuclei (%) [2]: 9% and 11%
- Population Tubulin-Different-Phenotype (%) [2]: 1% and 8%
- Total Cell Count [2]: 266 and 107
- Population Apoptotic (%) [3]: 94% and 66%
- Population Fragmented Nuclei (%) [3]: 26% and 17%
- Population Healthy Nuclei (%) [3]: 66% and 74%
- Population Hoechst High Intensity Objects (%) [3]: 1%
- Population Membrane Permeable-Phenotype (%) [3]: 3% and 7%
- Population Mitochondria Different-Phenotype (%) [3]: 3% and 7%
- Population Normal (%) [3]: 98%
- Population Pyknosed Nuclei (%) [3]: 6% and 8%
- Population Tubulin-Different-Phenotype (%) [3]: 2% and 3%
- Total Cell Count [3]: 276 and 173
- Population Apoptotic (%) [4]: 92% and 75%
- Population Fragmented Nuclei (%) [4]: 26% and 19%
- Population Healthy Nuclei (%) [4]: 65% and 74%
- Population Hoechst High Intensity Objects (%) [4]: 3%
- Population Membrane Permeable-Phenotype (%) [4]: 4% and 11%
- Population Mitochondria Different-Phenotype (%) [4]: 0% and 1%
- Population Normal (%) [4]: 96%
- Population Pyknosed Nuclei (%) [4]: 8% and 6%
- Population Tubulin-Different-Phenotype (%) [4]: 2% and 5%
- Total Cell Count [4]: 297 and 129
- Population Apoptotic (%) [5]: 96% and 84%
- Population Fragmented Nuclei (%) [5]: 25% and 15%
- Population Healthy Nuclei (%) [5]: 68% and 73%
- Population Hoechst High Intensity Objects (%) [5]: 1% and 3%
- Population Membrane Permeable-Phenotype (%) [5]: 5% and 7%
- Population Mitochondria Different-Phenotype (%) [5]: 3% and 5%
- Population Normal (%) [5]: 98% and 97%
- Population Pyknosed Nuclei (%) [5]: 6% and 11%
- Population Tubulin-Different-Phenotype (%) [5]: 3% and 4%
- Total Cell Count [5]: 411 and 233
- Population Apoptotic (%) [6]: 97% and 89%
- Population Fragmented Nuclei (%) [6]: 20% and 16%
- Population Healthy Nuclei (%) [6]: 70% and 72%
- Population Hoechst High Intensity Objects (%) [6]: 1%
- Population Membrane Permeable-Phenotype (%) [6]: 5% and 7%
- Population Mitochondria Different-Phenotype (%) [6]: 2% and 4%
- Population Mitotic Cells (%) [6]: 2% and 10%
- Population Normal (%) [6]: 98%
- Population Pyknosed Nuclei (%) [6]: 9% and 10%
- Population Tubulin-Different-Phenotype (%) [6]: 2% and 1%
- Total Cell Count [6]: 421 and 180

SMILES: C[C@H](NC(=O)c1c(C(F)F)nn(C)c1Oc1cccc(C(F)(F)F)c1)c1ccc(C(=O)O)cc1 [PALUPIPRANT]
- Population Apoptotic (%) [1]: 60% and 91%
- Population Fragmented Nuclei (%) [1]: 27% and 12%
- Population Healthy Nuclei (%) [1]: 63% and 78%
- Population Hoechst High Intensity Objects (%) [1]: 3% and 0%
- Population Membrane Permeable-Phenotype (%) [1]: 4%
- Population Mitochondria Different-Phenotype (%) [1]: 1% and 0%
- Population Normal (%) [1]: 96% and 99%
- Population Pyknosed Nuclei (%) [1]: 8% and 9%
- Population Tubulin-Different-Phenotype (%) [1]: 1% and 2%
- Total Cell Count [1]: 266 and 132
- Population Apoptotic (%) [2]: 83% and 100%
- Population Fragmented Nuclei (%) [2]: 28% and 13%
- Population Healthy Nuclei (%) [2]: 62% and 77%
- Population Hoechst High Intensity Objects (%) [2]: 3%
- Population Membrane Permeable-Phenotype (%) [2]: 7% and 5%
- Population Mitochondria Different-Phenotype (%) [2]: 4% and 2%
- Population Mitotic Cells (%) [2]: 16% and 0%
- Population Normal (%) [2]: 96%
- Population Pyknosed Nuclei (%) [2]: 8%
- Population Tubulin-Different-Phenotype (%) [2]: 5% and 2%
- Total Cell Count [2]: 293 and 117
- Population Apoptotic (%) [3]: 87% and 94%
- Population Fragmented Nuclei (%) [3]: 20% and 14%
- Population Healthy Nuclei (%) [3]: 72% and 73%
- Population Hoechst High Intensity Objects (%) [3]: 2% and 1%
- Population Membrane Permeable-Phenotype (%) [3]: 4% and 5%
- Population Mitochondria Different-Phenotype (%) [3]: 1% and 0%
- Population Mitotic Cells (%) [3]: 12% and 5%
- Population Normal (%) [3]: 97% and 98%
- Population Pyknosed Nuclei (%) [3]: 7% and 11%
- Population Tubulin-Different-Phenotype (%) [3]: 3% and 5%
- Total Cell Count [3]: 316 and 147
- Population Apoptotic (%) [4]: 91%
- Population Fragmented Nuclei (%) [4]: 18% and 13%
- Population Healthy Nuclei (%) [4]: 74% and 77%
- Population Hoechst High Intensity Objects (%) [4]: 2%
- Population Membrane Permeable-Phenotype (%) [4]: 5%
- Population Mitochondria Different-Phenotype (%) [4]: 3% and 1%
- Population Mitotic Cells (%) [4]: 8%
- Population Normal (%) [4]: 97%
- Population Pyknosed Nuclei (%) [4]: 7% and 8%
- Population Tubulin-Different-Phenotype (%) [4]: 1% and 0%
- Total Cell Count [4]: 339 and 139
- Population Apoptotic (%) [5]: 82% and 92%
- Population Fragmented Nuclei (%) [5]: 15%
- Population Healthy Nuclei (%) [5]: 73% and 70%
- Population Hoechst High Intensity Objects (%) [5]: 2% and 0%
- Population Membrane Permeable-Phenotype (%) [5]: 3%
- Population Mitochondria Different-Phenotype (%) [5]: 1% and 0%
- Population Mitotic Cells (%) [5]: 17% and 7%
- Population Normal (%) [5]: 97% and 99%
- Population Pyknosed Nuclei (%) [5]: 11% and 13%
- Population Tubulin-Different-Phenotype (%) [5]: 1% and 2%
- Total Cell Count [5]: 426 and 207
- Population Apoptotic (%) [6]: 91% and 85%
- Population Fragmented Nuclei (%) [6]: 18% and 14%
- Population Healthy Nuclei (%) [6]: 73% and 79%
- Population Hoechst High Intensity Objects (%) [6]: 2% and 1%
- Population Membrane Permeable-Phenotype (%) [6]: 5% and 1%
- Population Mitochondria Different-Phenotype (%) [6]: 3% and 1%
- Population Mitotic Cells (%) [6]: 8% and 14%
- Population Normal (%) [6]: 97% and 98%
- Population Pyknosed Nuclei (%) [6]: 7% and 6%
- Population Tubulin-Different-Phenotype (%) [6]: 3% and 0%
- Total Cell Count [6]: 463 and 223
